# Measurements as given in ChEMBL document CHEMBL1139110, “Structure-activity relationships of some taxoids as multidrug resistance modulator” (Bioorg Med Chem Lett, 2007).
# Key:
# [1] = Effect on calcein accumulation in multidrug-resistant human 2780AD cells at 0.25 ug/ml relative to control; format: functional, A2780 ADR
# Procedure, shortened: (§1)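 Multidrug-resistant human ovarian cancer 2780AD cells were exposed to test compounds at […], with verapamil as the positive control. Calcein accumulated in the cells was measured relative to a control experiment. Values are the mean of triplicate determinations.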
# [2] = Effect on calcein accumulation in multidrug-resistant human 2780AD cells at 2.5 ug/ml relative to control; format: functional, A2780 ADR; procedure, shortened: as §1
# [3] = Effect on calcein accumulation in multidrug-resistant human 2780AD cells at 25 ug/ml relative to control; format: functional, A2780 ADR; procedure, shortened: as §1
# [4] = Cytotoxicity againt human WI38 cells; format: cell-based; details: WI-38
# Procedure, shortened: (§2)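 IC50 was determined against WI-38, VA-13 and HepG2 cells and is given as the mean of duplicate determinations.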
# [5] = system: WI-38 VA13; test: Cytotoxicity againt human VA13 cells; format: functional, cell-based; procedure, shortened: as §2
# [6] = system: HepG2; test: Cytotoxicity againt human HepG2 cells; format: functional, cell-based; procedure, shortened: as §2
# [7] = Cytotoxicity againt multidrug-resistant human 2780AD cells; format: functional, cell-based; details: A2780 ADR
# Procedure, shortened: (§3)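 Each drug was tested alone or with a modulator added at final […]; verapamil was the reference modulator. Values are the mean of triplicate determinations.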
# [8] = system: A2780; test: Cytotoxicity againt human A2780 cells; format: functional, cell-based; procedure, shortened: as §3
SMILES,Activity [1],Activity [2],Activity [3],IC50 [4],IC50 [5],IC50 [6],IC50 [7],IC50 [8]
COc1ccc(CCN(C)CCCC(C#N)(c2ccc(OC)c(OC)c2)C(C)C)cc1OC (stereo unspecified),99%,103%,140%,–,–,–,–,–
CC(=O)OC[C@]1(O)[C@@H](O)CC[C@@]2(C)[C@@H](OC(C)=O)[C@H](OC(C)=O)C3=C(C)C(=O)C[C@@H]([C@@H](O)[C@@H]21)C3(C)C,88%,97%,126%,> 100 µg/mL,8.47 µg/mL,> 100 µg/mL,–,–
CC[C@]1(O)C[C@H]2CN(CCc3c([nH]c4ccccc34)[C@@](C(=O)OC)(c3cc4c(cc3OC)N(C=O)[C@H]3[C@@](O)(C(=O)OC)[C@H](OC(C)=O)[C@]5(CC)C=CCN6CC[C@]43[C@@H]65)C2)C1 [VINCRISTINE],–,–,–,–,–,–,895 nM,0.9 nM
CC(=O)O[C@H]1C(=O)[C@@]2(C)[C@H]([C@H](OC(=O)c3ccccc3)[C@]3(O)C[C@H](O)C(C)=C1C3(C)C)[C@]1(OC(C)=O)CO[C@@H]1C[C@@H]2O [BACCATIN III],93%,84%,81%,16.1 µg/mL,0.84 µg/mL,9.91 µg/mL,–,–
CC(=O)O[C@H]1C(=O)[C@]2(C)CC[C@H](O)[C@@](O)(CO)[C@H]2[C@H](OC(=O)c2ccccc2)[C@@H]2CC(=O)C(C)=C1C2(C)C,88%,114%,112%,57.4 µg/mL,59.6 µg/mL,33.4 µg/mL,–,–
CC(=O)O[C@@H]1[C@@H]2C[C@@H](O)C(C)=C([C@@H](OC(C)=O)[C@H](OC(C)=O)[C@]3(C)CC[C@H]4OC[C@@]4(O)[C@@H]13)C2(C)C,82%,95%,96%,76.2 µg/mL,> 100 µg/mL,> 100 µg/mL,–,–
CC(=O)O[C@H]1C(=O)[C@@]2(C)[C@H]([C@H](OC(=O)c3ccccc3)[C@]3(O)C[C@H](OC(=O)[C@H](O)[C@@H](NC(=O)c4ccccc4)c4ccccc4)C(C)=C1C3(C)C)[C@]1(OC(C)=O)CO[C@@H]1C[C@@H]2O [PACLITAXEL],–,–,–,–,–,–,535 nM,0.7 nM
CC(=O)O[C@@H]1[C@@H]2C[C@H](O)C(C)=C([C@@H](OC(C)=O)[C@H](OC(C)=O)[C@]3(C)CC[C@H]4OC[C@@]4(O)[C@@H]13)C2(C)C,94%,95%,95%,8.39 µg/mL,81.5 µg/mL,> 100 µg/mL,–,–
CC(=O)OC[C@]1(O)[C@@H](O)CC[C@@]2(C)[C@@H](OC(C)=O)[C@H](OC(C)=O)C3=C(C)C(=O)C[C@@H]([C@@H](OC(=O)/C=C/c4ccccc4)[C@@H]21)C3(C)C,88%,116%,145%,68.1 µg/mL,82.3 µg/mL,2.14 µg/mL,–,–
CC(=O)O[C@H]1C(=O)[C@]2(C)CC[C@H]3OC[C@@]3(O)[C@H]2[C@H](OC(=O)c2ccccc2)[C@@H]2CC(=O)C(C)=C1C2(C)C,101%,120%,137%,7.38 µg/mL,7.93 µg/mL,30.1 µg/mL,–,–
COc1cccc2c1C(=O)c1c(O)c3c(c(O)c1C2=O)C[C@@](O)(C(=O)CO)C[C@@H]3O[C@H]1C[C@H](N)[C@H](O)[C@H](C)O1 [DOXORUBICIN],–,–,–,–,–,–,909 nM,13 nM
CC(=O)O[C@@H]1[C@@H]2CC(=O)C(C)=C([C@@H](OC(C)=O)[C@H](OC(C)=O)[C@]3(C)CC[C@H]4OC[C@@]4(O)[C@@H]13)C2(C)C,115%,120%,123%,77 µg/mL,> 100 µg/mL,> 100 µg/mL,–,–
CC(=O)O[C@@H]1C2=C(C)C(=O)C[C@@H]([C@@H](OC(=O)c3ccccc3)[C@H]3[C@@](C)(CC[C@H]4OC[C@]43O)[C@H]1OC(C)=O)C2(C)C,97%,119%,135%,0.82 µg/mL,51.9 µg/mL,7.32 µg/mL,–,–
CC(=O)O[C@H]1C(=O)[C@]2(C)CC[C@H]3OC[C@@]3(O)[C@H]2[C@H](OC(=O)c2ccccc2)[C@@H]2C[C@H](O)C(C)=C1C2(C)C,96%,129%,163%,54.2 µg/mL,77 µg/mL,69.9 µg/mL,–,–
CC(=O)O[C@@]12CO[C@@H]1C[C@H](O)[C@@]1(C)C(=O)[C@H](O)C3=C(C)[C@@H](O)C[C@@](O)([C@@H](OC(=O)c4ccccc4)[C@H]21)C3(C)C,95%,90%,93%,–,–,–,–,–
CC(=O)O[C@H]1[C@H](O)C2=C(C)C(=O)C[C@@H]([C@@H](OC(=O)c3ccccc3)[C@H]3[C@@]1(C)CC[C@H]1OC[C@]13O)C2(C)C,115%,118%,134%,0.67 µg/mL,67 µg/mL,43.2 µg/mL,–,–
CC1=C2[C@@H](O)[C@H](O)[C@]3(C)CC[C@H]4OC[C@@]4(O)[C@H]3[C@H](OC(=O)c3ccccc3)[C@H](CC1=O)C2(C)C,105%,110%,106%,> 100 µg/mL,> 100 µg/mL,67.7 µg/mL,–,–
CC(=O)O[C@@H]1[C@@H]2CC(=O)C(C)=C([C@@H](OC(C)=O)[C@H](OC(C)=O)[C@]3(C)CC[C@H](O)[C@@](O)(CO)[C@@H]13)C2(C)C,79%,94%,88%,85.3 µg/mL,9.73 µg/mL,> 100 µg/mL,–,–
CC(=O)O[C@@H]1C2=C(C)C(=O)C[C@@H]([C@@H](OC(=O)c3ccccc3)[C@H]3[C@@](C)(CC[C@H]4OC[C@]43O)[C@H]1O)C2(C)C,99%,102%,140%,42.3 µg/mL,> 100 µg/mL,77.7 µg/mL,–,–
